In ChEMBL document CHEMBL3616466, “Pyrazolo[3,4-h]quinolines promising photosensitizing agents in the treatment of cancer” (Eur J Med Chem, 2015):
Activity calls are given as the source filed them. No cut-off for these calls is given here.

Tests used:
HL-60 [1] = experiment: Photocytotoxicity against human HL60 cells assessed as growth inhibition at 2.5 J/cm'2 irradiation for 30 mins followed by drug treated for 72 hrs by MTT assay; format: functional; conditions: HL-60, light or radiation study
Summary of the method: (§1)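 Cells seeded at 5 × 10³ per well and pre-incubated 24 h. Drug dilutions in HBSS (pH 7.2, from DMSO stock) added for 30 min at 37 °C, then UV-A irradiation at the stated dose. Drug solution then replaced with culture medium and plates incubated 72 h. Viability by MTT; GI50 from concentration series.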

LoVo [2] = experiment: Cytotoxicity against human LoVo cells assessed as growth inhibition after 72 hrs by MTT assay; format: functional
Summary of the method: (§2)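 Cells (5 × 10³ per well) pre-incubated 24 h at 37 °C, 5% CO₂, then exposed in the dark to serial concentrations diluted from DMSO stock into complete medium for 72 h at 37 °C. Viability read by MTT; GI50 derived. LoVo in Ham's F-12, MCF-7 and A-549 in DMEM, all with 10% FBS and penicillin/streptomycin.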

Jurkat [3] = experiment: Induction of apoptosis in human Jurkat cells assessed as lysosome death at 1 to 2 uM using acridine orange staining measured 24 hrs post 2.5 J/cm'2 irradiation by flow cytometry; format: functional, cell-based
A549 [4] = experiment: Photocytotoxicity against human A549 cells assessed as growth inhibition at 2.5 J/cm'2 irradiation for 30 mins followed by drug treated for 72 hrs by MTT assay; format: functional; conditions: A549, light or radiation study; summary of the method: as §1
Jurkat [5] = experiment: Induction of apoptosis in human Jurkat cells assessed as ROS production at 1 to 2 uM using HE and DCFDA staining measured 24 hrs post 2.5 J/cm'2 irradiation by FACS assay; format: functional, cell-based
Jurkat [6] = experiment: Photocytotoxicity against human Jurkat cells assessed as cell survival at 0.5 uM measured 72 hrs post 2.5 J/cm'2 irradiation by MTT assay in presence of lipophilic scavengers; format: functional, cell-based
Summary of the method: (§3)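 Jurkat cells irradiated at 2.5 J/cm² with compound in HBSS together with a scavenger: vitamin E 60 µM, NaN₃ 10 mM, DABCO 1 mM, GSH 1 mM, DMTU 1 mM or mannitol 10 mM. Medium replaced after irradiation; viability by MTT 72 h later.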

Jurkat [7] = experiment: Photocytotoxicity against human Jurkat cells assessed as reduction of cell survival at 0.5 uM measured 72 hrs post 2.5 J/cm'2 irradiation by MTT assay in the presence of vitamin E, NaN3, DABCO, DMTU and MANN; format: functional, cell-based; summary of the method: as §3
HL-60 [8] = experiment: Cytotoxicity against human HL60 cells assessed as growth inhibition after 72 hrs by MTT assay; format: functional; conditions: HL-60, 72 h
MCF7 [9] = experiment: Photocytotoxicity against human MCF7 cells assessed as growth inhibition at 3.75 J/cm'2 irradiation for 30 mins followed by drug treated for 72 hrs by MTT assay; format: functional; conditions: MCF7, light or radiation study; summary of the method: as §1
Escherichia coli = experiment: Induction of DNA damage in Escherichia coli pBR322 DNA measured at 7.5 J/cm'2 UV-A irradiation by neutral agarose electrophoresis
Summary of the method: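 pBR322 plasmid (100 ng) in 10 mM phosphate buffer pH 7.2 irradiated at 7.5 J/cm² UV-A with compound at a compound/DNA ratio of 3/1. Aliquots incubated at 37 °C with Fpg or Endo III. Run on 1% agarose in TAE at 70 V for 4 h; supercoiled, open circular and linear bands quantified.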

MCF7 [10] = experiment: Cytotoxicity against human MCF7 cells assessed as growth inhibition after 72 hrs by MTT assay; format: functional; conditions: MCF7, 72 h; summary of the method: as §2
Jurkat [11] = experiment: Induction of apoptosis in human Jurkat cells assessed as reduction in alive cells using Annexin-V and propidium iodide staining at 1 to 2 uM measured 24 hrs post 2.5 J/cm'2 irradiation by flow cytometry analysis; format: functional, cell-based
Summary of the method: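 Jurkat cells irradiated (2.5 J/cm²) with compound at 1 or 2 µM. After 24 h, co-stained with Annexin V-FITC and PI and analysed by flow cytometry (excitation 488 nm; emission 525 and 585 nm). Mean of three independent experiments.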

Jurkat [12] = experiment: Cytotoxicity against human Jurkat cells assessed as growth inhibition after 72 hrs by MTT assay; format: functional
Jurkat [13] = experiment: Induction of apoptosis in human Jurkat cells assessed as increase in cleaved caspase 3 level at 1 uM measured 24 hrs post 2.5 J/cm'2 irradiation by Western blot analysis; format: functional, cell-based
Summary of the method: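 Jurkat cells irradiated (2.5 J/cm²) with compound at 1 µM. At 24 h, cells washed in cold PBS and lysed on ice for 20 min. 20 µg protein run on 8–16% gradient gels and transferred to nitrocellulose. Probed with rabbit anti-caspase-3 and β-actin (1:1000, 2 h), then peroxidase anti-rabbit IgG; ECL detection.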

A549 [14] = experiment: Photocytotoxicity against human A549 cells assessed as inhibition of colony formation at 2.5 J/cm'2 irradiation after 1 to 2 weeks using crystal violet staining by optical microscopy; format: functional, cell-based
Summary of the method: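 A-549 cells (10 × 10³) plated in dishes. After 24 h, irradiated at 2.5 J/cm² with compound at varying concentrations. Medium replaced, then cultured 1–2 weeks with medium changes every 2–3 days. Stained with crystal violet; colonies of ≥50 cells counted visually. Expressed as % of untreated cells; mean ± SEM of three experiments.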

Jurkat [15] = experiment: Photocytotoxicity against human Jurkat cells assessed as growth inhibition at 1.25 J/cm'2 irradiation for 30 mins followed by drug treated for 72 hrs by MTT assay; format: functional; conditions: light or radiation study; summary of the method: as §1
Jurkat [16] = experiment: Induction of lipid peroxidation in human Jurkat cells at 2 uM measured 24 hrs post 2.5 J/cm'2 irradiation by TBA assay; format: functional, cell-based
Summary of the method: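 TBA test for TBARS performed on supernatant medium and on cell lysates 24 h post-irradiation. Mean ± SEM of three experiments.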

LoVo [17] = experiment: Photocytotoxicity against human LoVo cells assessed as growth inhibition at 3.75 J/cm'2 irradiation for 30 mins followed by drug treated for 72 hrs by MTT assay; format: functional; conditions: light or radiation study; summary of the method: as §1
A549 [18] = experiment: Photocytotoxicity against human A549 cells assessed as growth inhibition at 3.75 J/cm'2 irradiation for 30 mins followed by drug treated for 72 hrs by MTT assay; format: functional; conditions: A549, light or radiation study; summary of the method: as §1
Jurkat [19] = experiment: Induction of apoptosis in human Jurkat cells assessed as reduction in mitochondrial potential at 1 to 2 uM using JC-1 staining measured 24 hrs post 2.5 J/cm'2 irradiation by FACS assay; format: functional, cell-based
Summary of the method: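 At 24 h after 2.5 J/cm² irradiation with compound at 1 or 2 µM, Jurkat cells were pelleted and resuspended in HBSS with 1 µM JC-1. After 10 min at 37 °C, fluorescence read at 530 and 590 nm by flow cytometry. Mean ± SEM, n=3.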

HL-60 [20] = experiment: Photocytotoxicity against human HL60 cells assessed as growth inhibition at 1.25 J/cm'2 irradiation for 30 mins followed by drug treated for 72 hrs by MTT assay; format: functional; conditions: HL-60, light or radiation study; summary of the method: as §1
LoVo [21] = experiment: Photocytotoxicity against human LoVo cells assessed as growth inhibition at 2.5 J/cm'2 irradiation for 30 mins followed by drug treated for 72 hrs by MTT assay; format: functional; conditions: light or radiation study; summary of the method: as §1
A549 [22] = experiment: Cytotoxicity against human A549 cells assessed as growth inhibition after 72 hrs by MTT assay; format: functional; conditions: A549, 72 h; summary of the method: as §2
Jurkat [23] = experiment: Photocytotoxicity against human Jurkat cells assessed as growth inhibition at 2.5 J/cm'2 irradiation for 30 mins followed by drug treated for 72 hrs by MTT assay; format: functional; conditions: light or radiation study; summary of the method: as §1
MCF7 [24] = experiment: Photocytotoxicity against human MCF7 cells assessed as growth inhibition at 2.5 J/cm'2 irradiation for 30 mins followed by drug treated for 72 hrs by MTT assay; format: functional; conditions: MCF7, light or radiation study; summary of the method: as §1
LoVo [25] = experiment: Ratio of angelicin GI50 to compound GI50 for human LoVo cells assessed as growth inhibition at 3.75 J/cm'2 irradiation for 30 mins followed by drug treated for 72 hrs by MTT assay; format: functional
Summary of the method: (§4)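 Cells were pre-incubated 30 min at 37 °C with drug in HBSS, irradiated, then drug replaced with medium. Ratio is angelicin GI50 divided by compound GI50.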

Jurkat [26] = experiment: Photocytotoxicity against human Jurkat cells assessed as reduction of cell survival at 0.2 uM measured 72 hrs post 2.5 J/cm'2 irradiation by MTT assay in the presence of vitamin E, NaN3, DABCO, DMTU and MANN; format: functional, cell-based; summary of the method: as §3
[27] = Induction of singlet oxygen generation measured after UV-A irradiation by RNO bleaching assay; format: physicochemical
Summary of the method: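 Compound (2.2 × 10⁻⁵ M), RNO (4 × 10⁻⁵ M) and imidazole (4 × 10⁻⁵ M) in phosphate buffer pH 7.3 irradiated with increasing UV-A doses. Absorbance read at 440 nm; reported as % RNO bleaching.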

[28] = Induction of superoxide anion generation measured after UV-A irradiation by NBT reduction assay; format: physicochemical
Summary of the method: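 Compound (10⁻⁵ M) with nitroblue tetrazolium (1.6 × 10⁻⁴ M) in carbonate buffer pH 10 irradiated with increasing UV-A doses. Absorbance at 560 nm followed as the superoxide read-out.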

MCF7 [29] = experiment: Ratio of angelicin GI50 to compound GI50 for human MCF7 cells assessed as growth inhibition at 3.75 J/cm'2 irradiation for 30 mins followed by drug treated for 72 hrs by MTT assay; format: functional; summary of the method: as §4

| SMILES | GI50 (HL-60 [1]) | GI50 (LoVo [2]) | Activity (Jurkat [3]) | GI50 (A549 [4]) | Activity (Jurkat [5]) | GI50 (HL-60 [8]) | GI50 (MCF7 [9]) | Activity (Escherichia coli) | GI50 (MCF7 [10]) | Activity (Jurkat [11]) | GI50 (Jurkat [12]) | Activity (Jurkat [13]) | GI50 (Jurkat [15]) | GI50 (LoVo [17]) | GI50 (A549 [18]) | GI50 (HL-60 [20]) | GI50 (LoVo [21]) | GI50 (A549 [22]) | GI50 (Jurkat [23]) | GI50 (MCF7 [24]) | also measured |
| --- | --- | --- | --- | --- | --- | --- | --- | --- | --- | --- | --- | --- | --- | --- | --- | --- | --- | --- | --- | --- | --- |
| COc1ccc(-n2ncc3c2CCc2cc(S(=O)(=O)c4ccccc4)c(OC)nc2-3)cc1 | 720 nM | > 20000 nM | inactive | 4020 nM | inactive | > 20000 nM | 1180 nM | inactive | > 20000 nM | Active | 12500 nM | inactive | 1150 nM | 530 nM | 1520 nM | 5290 nM | 3560 nM | > 20000 nM | 640 nM | 2530 nM | Activity (Jurkat [6]): inactive; Activity (Jurkat [7]): inactive; Activity (A549 [14]): Dose-dependent effect; Activity (Jurkat [16]): Active; Activity (Jurkat [19]): Active |
| Cn1c(=O)c(S(=O)(=O)c2ccccc2)cc2ccc3c(cnn3-c3ccc(Cl)cc3)c21 | 310 nM |  | Active | 260 nM | Active |  | 170 nM | inactive |  | Active |  | Active | 200 nM | 40 nM | 80 nM | 390 nM | 160 nM |  | 100 nM | 330 nM | Ratio IC50 (LoVo [25]): 27; Activity (Jurkat [26]): inactive; Activity [27]: Active; Activity (A549 [14]): Dose-dependent effect; Activity [28]: Active; Ratio IC50 (MCF7 [29]): 8; Activity (Jurkat [16]): Active; Activity (Jurkat [19]): Active |
| COc1nc2c(cc1S(=O)(=O)c1ccccc1)CCc1c-2cnn1-c1cccc(Cl)c1 | 530 nM | > 20000 nM |  | 13300 nM |  | > 20000 nM | 2520 nM |  | > 20000 nM |  | 13200 nM |  | 1950 nM | 2990 nM | 6610 nM | 3420 nM | 9840 nM | > 20000 nM | 1340 nM | 5150 nM |  |
| COc1nc2c(ccc3c2cnn3-c2ccc(Cl)cc2)cc1S(=O)(=O)c1ccccc1 | 1200 nM | > 20000 nM |  | 3090 nM |  | > 20000 nM | 3230 nM |  | 7510 nM |  | > 20000 nM |  | 4230 nM | 710 nM | 750 nM | 2160 nM | 1430 nM | 4600 nM | 960 nM | 5360 nM |  |
